This note sets out measurements from ChEMBL document CHEMBL1212785, “In vitro potency of CXA-101, a novel cephalosporin, against Pseudomonas aeruginosa displaying various resistance phenotypes, including multidrug resistance” (2010).

Common to all, as to type: functional
Experiment [1] relates to Pseudomonas aeruginosa. As to the kind of experiment: Antimicrobial activity against drug resistant Pseudomonas aeruginosa isolates by broth microdilution method. The method, boiled down: (§1)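 Nonduplicate, nonurine, drug-resistant clinical isolates collected from 40 US hospitals, October 2005 to March 2008. MICs determined by CLSI reference broth microdilution. The cephalosporin was tested alone and with tazobactam fixed at 4 μg/ml. Comparators were tested by the same method. P. aeruginosa ATCC 27853 served as quality control, with ranges of 0.25 to 1 μg/ml for both regimens.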
(Broth dilution looks for growth in wells or tubes with falling amounts of substance.)

The subject of experiment [2] is Pseudomonas aeruginosa. As to the kind of experiment: Antimicrobial activity against multidrug resistant Pseudomonas aeruginosa isolates by broth microdilution method. An outline of the steps:
as §1

For experiment [3], the system named is Pseudomonas aeruginosa. As to the kind of experiment: Antimicrobial activity against imipenem resistant Pseudomonas aeruginosa isolates by broth microdilution method. An outline of the steps: as §1
Experiment [4] deals with Pseudomonas aeruginosa. As to the kind of experiment: Antimicrobial activity against Ceftazidime resistant Pseudomonas aeruginosa isolates by broth microdilution method. The method, boiled down: as §1
Experiment [5] has as its system Pseudomonas aeruginosa. As to the kind of experiment: Antimicrobial activity against piperacillin-tazobactam resistant Pseudomonas aeruginosa isolates by broth microdilution method. The method, boiled down:
as §1

In experiment [6] the test system is Pseudomonas aeruginosa. The experiment in a line: Antimicrobial activity against tobramycin resistant Pseudomonas aeruginosa isolates by broth microdilution method. An outline of the steps:
as §1

Converted amounts (≈) assume the structure as drawn.

For `CO/N=C(\C(=O)N[C@@H]1C(=O)N2C(C(=O)[O-])=C(C[N+]3(C)CCCC3)CS[C@H]12)c1csc(N)n1` [CEFEPIME], the MIC50 with Pseudomonas aeruginosa [1] was determined as 16 µg/mL (≈ 33.3 µM); in the experiment on Pseudomonas aeruginosa [2], 16 µg/mL (≈ 33.3 µM); against Pseudomonas aeruginosa [3], 8 µg/mL (≈ 16.6 µM); against Pseudomonas aeruginosa [4] it was 256 µg/mL (≈ 533 µM); in the experiment on Pseudomonas aeruginosa [5], 16 µg/mL. For the same molecule, the MIC90 with Pseudomonas aeruginosa [1] stood at 64 µg/mL (≈ 133 µM); against Pseudomonas aeruginosa [2], 64 µg/mL (≈ 133 µM); in the experiment with Pseudomonas aeruginosa [3] it was 32 µg/mL (≈ 66.6 µM); in the experiment on Pseudomonas aeruginosa [4], 256 µg/mL (≈ 533 µM); with Pseudomonas aeruginosa [5], 32 µg/mL.

Turning to `CC(C)(O/N=C(\C(=O)N[C@@H]1C(=O)N2C(C(=O)[O-])=C(C[n+]3ccccc3)CS[C@H]12)c1csc(N)n1)C(=O)O` [CEFTAZIDIME], the MIC50 with Pseudomonas aeruginosa [1] stood at 16 µg/mL (≈ 29.3 µM); with Pseudomonas aeruginosa [2] it was 64 µg/mL (≈ 117 µM); against Pseudomonas aeruginosa [3], 16 µg/mL (≈ 29.3 µM); in the experiment on Pseudomonas aeruginosa [4] it was 16 µg/mL (≈ 29.3 µM); in the experiment on Pseudomonas aeruginosa [5] it was 32 µg/mL. For the same molecule, the MIC90 against Pseudomonas aeruginosa [1] was 128 µg/mL (≈ 234 µM); in the experiment with Pseudomonas aeruginosa [2], 256 µg/mL (≈ 468 µM); against Pseudomonas aeruginosa [3], 128 µg/mL (≈ 234 µM); in the experiment with Pseudomonas aeruginosa [4] it was 64 µg/mL (≈ 117 µM); with Pseudomonas aeruginosa [5] it was 128 µg/mL.

Regarding `Cn1c(N)c(NC(=O)NCCN)c[n+]1CC1=C(C(=O)O)N2C(=O)[C@@H](NC(=O)/C(=N\OC(C)(C)C(=O)[O-])c3nsc(N)n3)[C@H]2SC1` [CEFTOLOZANE], the MIC50 in the experiment on Pseudomonas aeruginosa [1] worked out at 2 µg/mL (≈ 3 µM); in the experiment with Pseudomonas aeruginosa [2] it was 2 µg/mL (≈ 3 µM); in the experiment with Pseudomonas aeruginosa [3], 2 µg/mL (≈ 3 µM); in the experiment on Pseudomonas aeruginosa [4], 4 µg/mL (≈ 6 µM); in the experiment with Pseudomonas aeruginosa [5], 2 µg/mL; against Pseudomonas aeruginosa [6], 2 µg/mL (≈ 3 µM). In addition, the MIC90 against Pseudomonas aeruginosa [1] was 2 µg/mL (≈ 3 µM); in the experiment with Pseudomonas aeruginosa [2], greater than 64 µg/mL; in the experiment with Pseudomonas aeruginosa [3] it was 8 µg/mL (≈ 12 µM); in the experiment with Pseudomonas aeruginosa [4] it was 16 µg/mL (≈ 24 µM); in the experiment on Pseudomonas aeruginosa [5] it was 8 µg/mL; in the experiment on Pseudomonas aeruginosa [6], 64 µg/mL (≈ 96 µM).

With `O=C(O)c1cn(C2CC2)c2cc(N3CCNCC3)c(F)cc2c1=O` [CIPROFLOXACIN], the MIC50 is 32 µg/mL (≈ 96.6 µM) against Pseudomonas aeruginosa [2]; 8 µg/mL (≈ 24.1 µM) with Pseudomonas aeruginosa [3]; 2 µg/mL (≈ 6.04 µM) against Pseudomonas aeruginosa [4]; 1 µg/mL with Pseudomonas aeruginosa [5]; 32 µg/mL (≈ 96.6 µM) with Pseudomonas aeruginosa [6]. For the same molecule, the MIC90 was 64 µg/mL (≈ 193 µM) against Pseudomonas aeruginosa [2]; 64 µg/mL (≈ 193 µM) in the experiment on Pseudomonas aeruginosa [3]; 32 µg/mL (≈ 96.6 µM) with Pseudomonas aeruginosa [4]; 32 µg/mL with Pseudomonas aeruginosa [5]; 128 µg/mL (≈ 386 µM) against Pseudomonas aeruginosa [6].

Take `C[C@@H](O)[C@H]1C(=O)N2C(C(=O)O)=C(SCCNC=N)C[C@H]12` [IMIPENEM ANHYDROUS]: the MIC50 with Pseudomonas aeruginosa [1] was 8 µg/mL (≈ 26.7 µM); against Pseudomonas aeruginosa [2], 16 µg/mL (≈ 53.4 µM); in the experiment with Pseudomonas aeruginosa [3] it was 16 µg/mL (≈ 53.4 µM); with Pseudomonas aeruginosa [4], 64 µg/mL (≈ 214 µM); in the experiment with Pseudomonas aeruginosa [5], 64 µg/mL; with Pseudomonas aeruginosa [6], 128 µg/mL (≈ 428 µM). The MIC90 turned out to be 32 µg/mL (≈ 107 µM) with Pseudomonas aeruginosa [1]; 128 µg/mL (≈ 428 µM) against Pseudomonas aeruginosa [2]; 32 µg/mL (≈ 107 µM) in the experiment on Pseudomonas aeruginosa [3]; 256 µg/mL (≈ 855 µM) in the experiment on Pseudomonas aeruginosa [4]; 256 µg/mL with Pseudomonas aeruginosa [5]; 256 µg/mL (≈ 855 µM) in the experiment with Pseudomonas aeruginosa [6]. In the experiment on Pseudomonas aeruginosa [3], this molecule returned an MIC of 16 µg/mL (≈ 53.4 µM).

Turning to `C[C@H]1COc2c(N3CCN(C)CC3)c(F)cc3c(=O)c(C(=O)O)cn1c23.C[C@H]1COc2c(N3CCN(C)CC3)c(F)cc3c(=O)c(C(=O)O)cn1c23.O` [LEVOFLOXACIN], the MIC50 came out at 8 µg/mL in the experiment with Pseudomonas aeruginosa [1]; 32 µg/mL in the experiment with Pseudomonas aeruginosa [2]; 16 µg/mL against Pseudomonas aeruginosa [3]; 4 µg/mL in the experiment on Pseudomonas aeruginosa [4]; 4 µg/mL in the experiment with Pseudomonas aeruginosa [5]; 32 µg/mL against Pseudomonas aeruginosa [6]. Besides, the MIC90 worked out at 64 µg/mL in the experiment with Pseudomonas aeruginosa [1]; 128 µg/mL against Pseudomonas aeruginosa [2]; 64 µg/mL in the experiment on Pseudomonas aeruginosa [3]; 64 µg/mL in the experiment with Pseudomonas aeruginosa [4]; 64 µg/mL in the experiment with Pseudomonas aeruginosa [5]; 128 µg/mL against Pseudomonas aeruginosa [6].

Consider `C[C@@H](O)[C@H]1C(=O)N2C(C(=O)O)=C(S[C@@H]3CN[C@H](C(=O)N(C)C)C3)[C@H](C)[C@H]12` [MEROPENEM], for which the MIC50 with Pseudomonas aeruginosa [1] stood at 8 µg/mL (≈ 20.9 µM); in the experiment with Pseudomonas aeruginosa [2], 16 µg/mL (≈ 41.7 µM); with Pseudomonas aeruginosa [3], 16 µg/mL (≈ 41.7 µM); with Pseudomonas aeruginosa [4], 4 µg/mL (≈ 10.4 µM); with Pseudomonas aeruginosa [5], 2 µg/mL; in the experiment on Pseudomonas aeruginosa [6], 16 µg/mL (≈ 41.7 µM). The MIC90 against Pseudomonas aeruginosa [1] amounted to 32 µg/mL (≈ 83.4 µM); against Pseudomonas aeruginosa [2], 128 µg/mL (≈ 334 µM); against Pseudomonas aeruginosa [3] it was 32 µg/mL (≈ 83.4 µM); with Pseudomonas aeruginosa [4], 32 µg/mL (≈ 83.4 µM); with Pseudomonas aeruginosa [5], 32 µg/mL; with Pseudomonas aeruginosa [6] it was 128 µg/mL (≈ 334 µM).

With `NC[C@H]1O[C@H](O[C@H]2[C@H](O)[C@@H](O[C@H]3O[C@H](CO)[C@@H](O)[C@H](N)[C@H]3O)[C@H](N)C[C@@H]2N)[C@H](N)C[C@@H]1O` [TOBRAMYCIN], the MIC50 against Pseudomonas aeruginosa [1] was 2 µg/mL (≈ 4.28 µM); against Pseudomonas aeruginosa [2], 128 µg/mL (≈ 274 µM); against Pseudomonas aeruginosa [3], 1 µg/mL (≈ 2.14 µM); against Pseudomonas aeruginosa [4], 1 µg/mL (≈ 2.14 µM); in the experiment with Pseudomonas aeruginosa [5], 1 µg/mL; in the experiment on Pseudomonas aeruginosa [6] it was 32 µg/mL (≈ 68.4 µM). The MIC90 in the experiment on Pseudomonas aeruginosa [1] was 128 µg/mL (≈ 274 µM); against Pseudomonas aeruginosa [2] it was 256 µg/mL (≈ 548 µM); in the experiment on Pseudomonas aeruginosa [3], 64 µg/mL (≈ 137 µM); with Pseudomonas aeruginosa [4], 4 µg/mL (≈ 8.56 µM); with Pseudomonas aeruginosa [5] it was 4 µg/mL; in the experiment with Pseudomonas aeruginosa [6], 128 µg/mL (≈ 274 µM).

By MIC50 is commonly meant the lowest concentration that inhibits either 50% of growth or 50% of the strains tested, depending on the study. Broadly, the MIC90 is an inhibitory concentration at the 90% level, which refers to growth in some studies and to a panel of isolates in others. As a reminder, the MIC is the smallest concentration in the dilution series that meets the test's criterion for growth inhibition. Higher therefore signals a less susceptible organism.
